Series [1] has as its system Plasmodium falciparum. The experiment in a line: Antimalarial activity against Plasmodium falciparum 3D7A infected in human RBC after 48 hrs by [3H]-hypoxanthine incorporation assay. It is filed as functional.
Series [2] concerns the target serum albumin (Homo sapiens, UniProt P02768). The experiment in a line: Binding affinity to human serum albumin by HPLC method. It is filed as ADME. Particulars: read-out: PB (converted).
Series [3] can be described thus: Volume of distribution in CD1 mouse at 1.45 mg/kg, iv as bolus dose by LC-MS/MS method. It is filed as ADME, organism-based. To be noted: in vivo. The essentials:
(§1)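 Specific pathogen-free female CD1 (Hsd:ICR) mice, 8–10 weeks old, housed in the institutional animal facility. Each compound was given intravenously at a low dose and orally at a higher dose. Vd, clearance, t1/2, Cmax, Tmax, AUC0-t, AUC∞ and %F were derived from plasma exposure after each route.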

Series [4] in a line: Clearance in CD1 mouse at 1.45 mg/kg, iv as bolus dose by LC-MS/MS method. It is filed as ADME, organism-based. Particulars: in vivo. The essentials:
(§2)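 Specific pathogen-free female CD1 (Hsd:ICR) mice, 8 to 10 weeks old. Each compound was given as an intravenous dose and an oral dose at the levels listed. Parameters reported: Vd, clearance, t1/2, Cmax, Tmax, AUC0-t, AUC∞ and %F.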

A short description of series [5]: Half life in CD1 mouse at 1.45 mg/kg, iv as bolus dose by LC-MS/MS method. To be noted: in vivo. It is filed as ADME, organism-based. The essentials:
as §2

Series [6] is described as follows: Cmax in CD1 mouse at 8.7 mg/kg administered via oral gavage by LC-MS/MS method. Further details: dose 8.7 mg/kg, route oral. It is filed as ADME, organism-based. To be noted: in vivo. The essentials: as §2
Series [7] in a line: Tmax in CD1 mouse at 8.7 mg/kg administered via oral gavage by LC-MS/MS method. Particulars: in vivo. It is filed as ADME, organism-based. The essentials: as §1
A short description of series [8]: AUC (0 to t) in CD1 mouse at 8.7 mg/kg administered via oral gavage by LC-MS/MS method. It is filed as ADME, organism-based. To be noted: in vivo. The essentials: as §2
Series [9] is described as follows: AUC (infinity) in CD1 mouse at 8.7 mg/kg administered via oral gavage by LC-MS/MS method. It is filed as ADME, organism-based. Further details: dose 8.7 mg/kg, route oral, time infinity. To be noted: in vivo. A digest of the protocol:
as §2

Series [10] in a line: Oral bioavailability in CD1 mouse at 8.7 mg/kg administered via gavage by LC-MS/MS method. To be noted: in vivo. It is filed as ADME, organism-based. The essentials: as §1
Series [11] relates to Plasmodium yoelii. Description: Schizontocidal activity against Plasmodium yoelii infected in CD1 mouse administered via oral gavage as qd for 4 days starting 1 hr post infection by YOYO-1 dye-based flow cytometric method. It is filed as functional. A digest of the protocol:
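Blood schizontocidal activity was tested in a modified 4-day suppressive test in mice infected with P. yoelii. Four oral doses were given by gavage over four days.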
On the technique in general: A flow cytometer gives signals particle by particle.

A short description of series [12]: Volume of distribution in CD1 mouse at 0.211 mg/kg, iv as bolus dose by LC-MS/MS method. It is filed as ADME, organism-based. To be noted: in vivo. A digest of the protocol:
as §1

The nature of series [13]: Clearance in CD1 mouse at 0.211 mg/kg, iv as bolus dose by LC-MS/MS method. It is filed as ADME, organism-based. To be noted: in vivo. A digest of the protocol:
as §2

Series [14] in a line: Half life in CD1 mouse at 0.211 mg/kg, iv as bolus dose by LC-MS/MS method. It is filed as ADME, organism-based. To be noted: in vivo. The essentials: as §2
The nature of series [15]: Cmax in CD1 mouse at 8.366 mg/kg administered via oral gavage by LC-MS/MS method. It is filed as ADME, organism-based. Further details: dose 8.366 mg/kg, route oral. To be noted: in vivo. A digest of the protocol: as §2
Series [16] is described as follows: Tmax in CD1 mouse at 8.366 mg/kg administered via oral gavage by LC-MS/MS method. It is filed as ADME, organism-based. Particulars: in vivo. The essentials:
as §1

The nature of series [17]: AUC (0 to t) in CD1 mouse at 8.366 mg/kg administered via oral gavage by LC-MS/MS method. To be noted: in vivo. It is filed as ADME, organism-based. A digest of the protocol: as §2
Series [18] is described as follows: AUC (infinity) in CD1 mouse at 8.366 mg/kg administered via oral gavage by LC-MS/MS method. It is filed as ADME, organism-based. Further details: dose 8.366 mg/kg, route oral, time infinity. To be noted: in vivo. The essentials:
as §2

Series [19] can be described thus: Oral bioavailability in CD1 mouse at 8.366 mg/kg administered via gavage by LC-MS/MS method. It is filed as ADME, organism-based. To be noted: in vivo. The essentials: as §1
Series [20] in a line: Volume of distribution in CD1 mouse at 0.195 mg/kg, iv as bolus dose by LC-MS/MS method. It is filed as ADME, organism-based. To be noted: in vivo. A digest of the protocol:
as §1

Series [21] can be described thus: Clearance in CD1 mouse at 0.195 mg/kg, iv as bolus dose by LC-MS/MS method. It is filed as ADME, organism-based. To be noted: in vivo. The essentials: as §2
Series [22] is described as follows: Half life in CD1 mouse at 0.195 mg/kg, iv as bolus dose by LC-MS/MS method. It is filed as ADME, organism-based. Particulars: in vivo. A digest of the protocol: as §2
Series [23] is described as follows: Cmax in CD1 mouse at 9.354 mg/kg administered via oral gavage by LC-MS/MS method. Particulars: in vivo. It is filed as ADME, organism-based. Also noted: dose 9.354 mg/kg, route oral. A digest of the protocol: as §2
A short description of series [24]: Tmax in CD1 mouse at 9.354 mg/kg administered via oral gavage by LC-MS/MS method. It is filed as ADME, organism-based. Particulars: in vivo. The essentials: as §1
Series [25] is described as follows: AUC (0 to t) in CD1 mouse at 9.354 mg/kg administered via oral gavage by LC-MS/MS method. It is filed as ADME, organism-based. Particulars: in vivo. The essentials: as §2
The nature of series [26]: AUC (infinity) in CD1 mouse at 9.354 mg/kg administered via oral gavage by LC-MS/MS method. It is filed as ADME, organism-based. Further details: dose 9.354 mg/kg, route oral, time infinity. To be noted: in vivo. The essentials:
as §2

Series [27] is described as follows: Oral bioavailability in CD1 mouse at 9.354 mg/kg administered via gavage by LC-MS/MS method. It is filed as ADME, organism-based. Particulars: in vivo. The essentials:
as §1

Series [28] is described as follows: Cmax in CD1 mouse at 4.42 mg/kg administered via oral gavage by LC-MS/MS method. Also noted: dose 4.42 mg/kg, route oral. It is filed as ADME, organism-based. Particulars: in vivo. The essentials:
as §2

Series [29] is described as follows: Tmax in CD1 mouse at 4.42 mg/kg administered via oral gavage by LC-MS/MS method. It is filed as ADME, organism-based. To be noted: in vivo. A digest of the protocol: as §1
The nature of series [30]: AUC (0 to t) in CD1 mouse at 4.42 mg/kg administered via oral gavage by LC-MS/MS method. It is filed as ADME, organism-based. Particulars: in vivo. The essentials:
as §2

Series [31] is described as follows: AUC (infinity) in CD1 mouse at 4.42 mg/kg administered via oral gavage by LC-MS/MS method. Particulars: in vivo. Further details: dose 4.42 mg/kg, time infinity, route oral. It is filed as ADME, organism-based. The essentials:
as §2

Series [32] in a line: Oral bioavailability in CD1 mouse at 4.42 mg/kg administered via gavage by LC-MS/MS method. It is filed as ADME, organism-based. To be noted: in vivo. A digest of the protocol: as §1

Sequence of serum albumin (P02768 whole entry): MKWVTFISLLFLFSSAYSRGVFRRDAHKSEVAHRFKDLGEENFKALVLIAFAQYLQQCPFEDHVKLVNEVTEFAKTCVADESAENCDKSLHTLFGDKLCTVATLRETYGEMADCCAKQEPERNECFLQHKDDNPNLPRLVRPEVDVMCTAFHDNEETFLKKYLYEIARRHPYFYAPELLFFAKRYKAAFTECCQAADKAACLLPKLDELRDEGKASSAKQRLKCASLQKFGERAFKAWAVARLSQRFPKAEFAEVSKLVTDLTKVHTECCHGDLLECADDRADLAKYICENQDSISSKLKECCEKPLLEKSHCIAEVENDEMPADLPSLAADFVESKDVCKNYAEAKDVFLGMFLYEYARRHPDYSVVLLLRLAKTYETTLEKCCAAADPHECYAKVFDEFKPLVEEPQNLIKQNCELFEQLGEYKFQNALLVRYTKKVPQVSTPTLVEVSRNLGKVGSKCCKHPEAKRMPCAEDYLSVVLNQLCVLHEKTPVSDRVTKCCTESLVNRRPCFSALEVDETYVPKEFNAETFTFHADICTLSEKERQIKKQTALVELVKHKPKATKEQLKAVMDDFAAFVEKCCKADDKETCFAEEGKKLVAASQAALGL

Broadly, the IC50 is the point on the concentration scale where inhibition reaches its midpoint. A word on the Vd: it is a proportionality between amount in the body and measured concentration, not a real space. The clearance is the rate of elimination divided by the concentration. A lower clearance goes with a low capacity for elimination. As usually defined, the half-life is the time needed for the level to fall by half in the phase considered. The Cmax is the maximum level reached in the sampled fluid or tissue. In general, Tmax refers to the time from dosing to the highest level. The term AUC(0-t) denotes exposure summed from dosing to a finite time, without extrapolation to infinity. The AUC(0-inf) is total exposure, with the tail of the curve extrapolated. High values mean more exposure, low ones less exposure. For orientation: ED50 means the midpoint of the dose-response relation. The low end stands for greater potency, the high end for weaker potency. The molecule `Cc1[nH]c(CO)c(-c2ccc(-c3ccc(OC(F)(F)F)cc3)nc2)c(=O)c1Cl` registered an IC50 in series [1] of 34 nM. In addition, the fraction unbound in [2] was 0.05. The molecule further showed a Vd in series [3] of 1.11 L/kg. The clearance in series [4] amounted to 1.76 mL/min/kg. Further, the half-life in series [5] is 7.4 h. For the same molecule, the Cmax in series [6] amounted to 8540 ng/mL. In [7], the Tmax came to 1 h. Besides, the AUC(0-t) in series [8] was found to be 110000 ng·h/mL. This molecule came in with an AUC(0-inf) in series [9] of 111000 ng·h/mL. Also, in series [10], the bioavailability came out at 133%. Further, in [11], the ED50 is 0.4 mg/kg.

On to `Cc1[nH]c(C)c(-c2ccc(-c3ccc(C(F)(F)F)cc3Cl)nc2)c(=O)c1Cl`, for which, in series [1], inhibition was half-maximal at 2 nM (IC50). Moreover, in series [2], the fraction unbound was 0.05. In series [12], this molecule returned a Vd of 1.24 L/kg. Also, the clearance in series [13] worked out at 1.11 mL/min/kg. For the same molecule, the half-life in series [14] is 12.8 h. The molecule also returned a Cmax in series [15] of 1690 ng/mL. Also, the Tmax in [16] is 10 h. Further, the AUC(0-t) in [17] was found to be 37400 ng·h/mL. Moreover, in [18], the area under the curve AUC(0-inf) is 37500 ng·h/mL. Further, the bioavailability in series [19] was found to be 30%. The same molecule showed an ED50 in series [11] of 0.33 mg/kg.

With `Cc1[nH]c(C)c(-c2ccc(-c3cccc(C(F)(F)F)c3)nc2)c(=O)c1Cl`, inhibition in series [1] was half-maximal at 40 nM (IC50). In series [2], the fraction unbound is 0.05. The molecule also gave a Vd in [20] of 0.68 L/kg. The clearance in series [21] worked out at 1.52 mL/min/kg. The molecule also gave a half-life in series [22] of 5.13 h. The Cmax in series [23] is 2470 ng/mL. Further, the Tmax in series [24] was 3 h. The molecule further came in with an AUC(0-t) in series [25] of 39500 ng·h/mL. The molecule further registered an AUC(0-inf) in [26] of 39500 ng·h/mL. The bioavailability in [27] was determined as 38.7%. The ED50 in series [11] was determined as 1.2 mg/kg.

Take `Cc1[nH]c(CO)c(-c2ccc(-c3ccc(C(F)(F)F)cc3F)nc2)c(=O)c1Cl`: 5 nM corresponded to half-maximal inhibition in series [1] (IC50). Besides, the fraction unbound in series [2] is 0.06. Further, in [11], the ED50 was 0.2 mg/kg.

On to `Cc1[nH]c(C)c(-c2ccc(-c3ccc(C(F)(F)F)cc3)nc2)c(=O)c1Cl`, for which the IC50 in series [1] is 16 nM. Moreover, the fraction unbound in [2] is 0.05. For the same molecule, the highest level in [28] (Cmax) was 3310 ng/mL. The Tmax in series [29] stood at 10 h. For the same molecule, the AUC(0-t) in [30] turned out to be 101000 ng·h/mL. In addition, the AUC(0-inf) in series [31] amounted to 106000 ng·h/mL. Further, the bioavailability in [32] amounted to 100%. This molecule also gave an ED50 in [11] of 0.25 mg/kg.

Source of the values: ChEMBL document CHEMBL4043297, “Synthesis and Structure-Activity Relationships of the Novel Antimalarials 5-Pyridinyl-4(1 H)-Pyridones” (J Med Chem, 2018).
